Assay results: ChEMBL document CHEMBL3867438, “Cytotoxic Tirucallane and Apotirucallane Triterpenoids from the Stems of Picrasma quassioides” (J Nat Prod, 2016)
Calls of active or inactive are those of the source. No cut-off for these calls is given here.

What was measured:
[1] = Cytotoxicity against human MKN28 cells assessed as inhibition of cell proliferation after 48 hrs by MTT assay; assay type: functional, cell-based; details: MKN-28, 48 h
Method in brief: (§1)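 Cells grown in DMEM with 10% FBS, 100 U/mL penicillin, 100 μg/mL streptomycin, 37 °C, 5% CO2. Seeded 5 × 10^3 cells/well, 12 h, then exposed to compounds for 48 h. MTT (5 mg/mL stock) added for 4 h at 37 °C, formazan dissolved in DMSO, absorbance read at 570 nm. IC50 relative to untreated control. Triplicate, repeated twice; cis-platinum as positive control.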

[2] = Cytotoxicity against human A549 cells assessed as inhibition of cell proliferation after 48 hrs by MTT assay; assay type: functional, cell-based; details: A549, 48 h; method in brief: as §1
[3] = Cytotoxicity against human MCF7 cells assessed as inhibition of cell proliferation after 48 hrs by MTT assay; assay type: functional, cell-based; details: MCF7, 48 h; method in brief: as §1
MKN-28 [4] = assay: Induction of apoptosis in human MKN28 cells assessed as viable cells at 2 uM after 48 hrs by annexin V-FITC/PI staining based flow cytometry (reference value: 100%); assay type: functional; details: MKN-28, 48 h, read-out: Activity
Method in brief: (§2)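 MKN-28 cells (3 × 10^5/well) treated at 2, 6 and 8 μM for 48 h. Stained with annexin V-FITC and PI using a kit per the maker's protocol, then analysed by flow cytometry. Apoptotic populations quantified, early and late apoptosis counted separately. Data given as mean with SD; one-way ANOVA with Tukey's post hoc test.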

MKN-28 [5] = assay: Induction of apoptosis in human MKN28 cells assessed as early apoptotic cells at 2 uM after 48 hrs by annexin V-FITC/PI staining based flow cytometry (reference value: 0.043%); assay type: functional; method in brief: as §2
MKN-28 [6] = assay: Induction of apoptosis in human MKN28 cells assessed as late apoptotic cells at 2 uM after 48 hrs by annexin V-FITC/PI staining based flow cytometry (reference value: 0%); assay type: functional; method in brief: as §2
MKN-28 [7] = assay: Induction of apoptosis in human MKN28 cells assessed as necrotic cells at 2 uM after 48 hrs by annexin V-FITC/PI staining based flow cytometry (reference value: 0%); assay type: functional; method in brief: as §2
MKN-28 [8] = assay: Induction of apoptosis in human MKN28 cells assessed as viable cells at 6 uM after 48 hrs by annexin V-FITC/PI staining based flow cytometry (reference value: 100%); assay type: functional; details: MKN-28, 48 h, read-out: Activity; method in brief: as §2
MKN-28 [9] = assay: Induction of apoptosis in human MKN28 cells assessed as early apoptotic cells at 6 uM after 48 hrs by annexin V-FITC/PI staining based flow cytometry (reference value: 0.043%); assay type: functional; method in brief: as §2
MKN-28 [10] = assay: Induction of apoptosis in human MKN28 cells assessed as late apoptotic cells at 6 uM after 48 hrs by annexin V-FITC/PI staining based flow cytometry (reference value: 0%); assay type: functional; method in brief: as §2
MKN-28 [11] = assay: Induction of apoptosis in human MKN28 cells assessed as necrotic cells at 6 uM after 48 hrs by annexin V-FITC/PI staining based flow cytometry (reference value: 0%); assay type: functional; method in brief: as §2
MKN-28 [12] = assay: Induction of apoptosis in human MKN28 cells assessed as viable cells at 8 uM after 48 hrs by annexin V-FITC/PI staining based flow cytometry (reference value: 100%); assay type: functional; details: MKN-28, 48 h, read-out: Activity; method in brief: as §2
MKN-28 [13] = assay: Induction of apoptosis in human MKN28 cells assessed as early apoptotic cells at 8 uM after 48 hrs by annexin V-FITC/PI staining based flow cytometry (reference value: 0.043%); assay type: functional; method in brief: as §2
MKN-28 [14] = assay: Induction of apoptosis in human MKN28 cells assessed as late apoptotic cells at 8 uM after 48 hrs by annexin V-FITC/PI staining based flow cytometry (reference value: 0%); assay type: functional; method in brief: as §2
MKN-28 [15] = assay: Induction of apoptosis in human MKN28 cells assessed as necrotic cells at 8 uM after 48 hrs by annexin V-FITC/PI staining based flow cytometry (reference value: 0%); assay type: functional; method in brief: as §2
MKN-28 [16] = assay: Induction of apoptosis in human MKN28 cells assessed as increase in early apoptotic cells after 48 hrs by annexin V-FITC/PI staining based flow cytometry; assay type: functional, cell-based; method in brief: as §2
MKN-28 [17] = assay: Induction of apoptosis in human MKN28 cells assessed as increase in late apoptotic cells after 48 hrs by annexin V-FITC/PI staining based flow cytometry; assay type: functional, cell-based; method in brief: as §2
MKN-28 [18] = assay: Induction of mitochondrial apoptosis in human MKN28 cells assessed as caspase 3 activation at 2 to 8 uM after 48 hrs by Western blot analysis; assay type: functional, cell-based
Method in brief: (§3)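 MKN-28 cells (1 × 10^6/dish) cultured with compound at 2, 6 and 8 μM for 48 h. Cells lysed for 30 min on ice in RIPA buffer with DTT, PMSF and phosphatase inhibitor, then spun at 14000g, 4 °C, 15 min. Protein measured by BCA. Blots probed for Bcl-2, Bax, Bad, cleaved and pro-caspase-3 and -9, with β-actin as loading control.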

MKN-28 [19] = assay: Induction of mitochondrial apoptosis in human MKN28 cells assessed as caspase 9 activation at 2 to 8 uM after 48 hrs by Western blot analysis; assay type: functional, cell-based; method in brief: as §3
MKN-28 [20] = assay: Induction of mitochondrial apoptosis in human MKN28 cells assessed as increase in bax expression level at 2 to 8 uM after 48 hrs by Western blot analysis; assay type: functional, cell-based; method in brief: as §3
MKN-28 [21] = assay: Induction of mitochondrial apoptosis in human MKN28 cells assessed as increase in bad expression level at 2 to 8 uM after 48 hrs by Western blot analysis; assay type: functional, cell-based; method in brief: as §3
MKN-28 [22] = assay: Induction of mitochondrial apoptosis in human MKN28 cells assessed as decrease in bcl-2 expression level at 2 to 8 uM after 48 hrs by Western blot analysis; assay type: functional, cell-based; method in brief: as §3

## CCO[C@@H]1O[C@@H](C=C(C)C)C[C@H]1[C@@H]1CC=C2[C@]3(C)[C@H](O)C[C@H]4C(C)(C)[C@H](O)CC[C@]4(C)[C@H]3CC[C@]21C
[1]
  IC50: 2.5 µM
[2]
  IC50: 5.6 µM
[3]
  IC50: 9.1 µM
MKN-28 [4]
  viability at 2 µM: 93.2%
MKN-28 [5]
  Activity: 3.21%
MKN-28 [6]
  Activity: 2.69%
MKN-28 [7]
  Activity: 0.869%
MKN-28 [8]
  viability at 6 µM: 78.9%
MKN-28 [9]
  Activity: 5.76%
MKN-28 [10]
  Activity: 12.6%
MKN-28 [11]
  Activity: 2.51%
MKN-28 [12]
  viability at 8 µM: 66%
MKN-28 [13]
  Activity: 12.4%
MKN-28 [14]
  Activity: 21%
MKN-28 [15]
  Activity: 0.685%
MKN-28 [16]
  Activity: Dose-dependent effect
MKN-28 [17]
  Activity: Dose-dependent effect
MKN-28 [18]
  Activity: Active
MKN-28 [19]
  Activity: Active
MKN-28 [20]
  Activity: Active
MKN-28 [21]
  Activity: Active
MKN-28 [22]
  Activity: Active
